Reference: ChEMBL document CHEMBL4316593 (Eur J Med Chem, 2019)
pIC50: −log10 of the molar value. Active and inactive are the calls of the source. The calls are words filed in the database; no cut-off is given here.

Key:
[1] = Inhibition of RTK/PI3K/AKT/mTOR signaling in human U87 cells assessed as down regulation of SAFB2 gene expression at cytotoxic IC50 measured after 48 hrs relative to control; type: cell-based; settings: U-87MG ATCC
Summary of the method: (§1)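 Cells were exposed for 48hrs at 37°C in humidified 5% CO₂ to the compound at its previously determined IC₅₀, with Cisplatin at its IC₅₀ and an untreated negative control alongside. Each condition was run in triplicate. RNA was isolated from all samples by the same protocol. Genes were called differentially expressed by DESeq2 at q-value < 0.05 and fold change > 1.5.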

LN-229 [2] = experiment: Cytotoxicity against human LN229 cells assessed as reduction in cell proliferation measured after 48 hrs by trypan blue dye-based cell counting analysis; settings: LN-229, 48 h
U-87 MG [3] = experiment: Induction of apoptosis in human U87 cells assessed as change in CAPN1 gene expression at cytotoxic IC50 measured after 48 hrs […] relative to control; type: functional, U-87MG ATCC
Summary of the method: (§2)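 U87 cells grown in MEM with 10% FBS at 37°C, 5% CO2. Cells exposed to IC50 of test compound for 48 hrs, alongside untreated and cisplatin controls, each condition in triplicate. RNA isolated and profiled; differential expression called with DESeq2 (q-value < 0.05, fold change > 1.5), fold change versus untreated.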

[4] = Inhibition of RTK/PI3K/AKT/mTOR signaling in human U87 cells assessed as down regulation of NAAA gene expression at cytotoxic IC50 measured after 48 hrs relative to control; type: cell-based; settings: U-87MG ATCC; summary of the method: as §1
U-87 MG [5] = experiment: Induction of DNA damage in human U87 cells assessed as change in BTG2 gene expression at cytotoxic IC50 measured after 48 hrs […] relative to control; type: functional, U-87MG ATCC
Summary of the method: (§3)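 U87 expression profiling. Cells incubated 48hrs at 37°C, 5% CO₂ with the IC₅₀ concentration, alongside a cisplatin and an untreated control, in triplicate. RNA was isolated by one common protocol and profiled. DEGs were called with DESeq2 (q < 0.05, fold change > 1.5) and expressed as fold change versus untreated.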

U-87 MG [6] = experiment: Cell cycle arrest in human U87 cells assessed as change in CDK1 gene expression at cytotoxic IC50 measured after 48 hrs […] relative to control; type: functional, U-87MG ATCC; summary of the method: as §3
[7] = Inhibition of RTK/PI3K/AKT/mTOR signaling in human U87 cells assessed as up regulation of MORC family CW-type zinc finger 2 gene expression at cytotoxic IC50 measured after 48 hrs relative to control; type: cell-based; settings: U-87MG ATCC; summary of the method: as §1
[8] = Inhibition of RTK/PI3K/AKT/mTOR signaling in human U87 cells assessed as up regulation of isoleucyl-tRNA synthetase gene expression at cytotoxic IC50 measured after 48 hrs relative to control; type: cell-based; settings: U-87MG ATCC
U-87 MG [9] = experiment: Cell cycle arrest in human U87 cells assessed as change in YWHAG gene expression at cytotoxic IC50 measured after 48 hrs […] relative to control; type: functional, U-87MG ATCC; summary of the method: as §3
LN-229 [10] = experiment: Induction of oxidative stress in human LN229 cells assessed as increase in redox level at cytotoxic IC50 measured after 5 hrs by H2DCFDA dye based fluorescence assay relative to control; type: functional, cell-based
Summary of the method: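 Cells grown overnight, exposed to IC50 for 5 hrs at 37°C with negative, positive (H2O2) and blank controls, plus solvent baseline. Pelleted, loaded with 2 µM H2DCFDA for 30 min at 37°C, washed, resuspended in warm medium, 20 min at room temperature. Fluorescence read at ex 485/em 535 nm.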

U-87 MG [11] = experiment: Cell cycle arrest in human U87 cells assessed as change in CDK6 gene expression at cytotoxic IC50 measured after 48 hrs […] relative to control; type: functional, U-87MG ATCC; summary of the method: as §3
U-87 MG [12] = experiment: Cell cycle arrest in human U87 cells assessed as change in CDK4 gene expression at cytotoxic IC50 measured after 48 hrs […] relative to control; type: functional, U-87MG ATCC; summary of the method: as §3
U-87 MG [13] = experiment: Induction of apoptosis in human U87 cells assessed as change in BAX gene expression at cytotoxic IC50 measured after 48 hrs […] relative to control; type: functional, U-87MG ATCC; summary of the method: as §2
U-87 MG [14] = experiment: Cell cycle arrest in human U87 cells assessed as change in SFN gene expression at cytotoxic IC50 measured after 48 hrs […] relative to control; type: functional, U-87MG ATCC; summary of the method: as §3
[15] = Inhibition of RTK/PI3K/AKT/mTOR signaling in human U87 cells assessed as down regulation of TOMM34 gene expression at cytotoxic IC50 measured after 48 hrs relative to control; type: cell-based; settings: U-87MG ATCC; summary of the method: as §1
U-87 MG [16] = experiment: Cell cycle arrest in human U87 cells assessed as change in CREBBP gene expression at cytotoxic IC50 measured after 48 hrs […] relative to control; type: functional, U-87MG ATCC; summary of the method: as §3
[17] = Inhibition of RTK/PI3K/AKT/mTOR signaling in human U87 cells assessed as up regulation of T-cell leukemia translocation altered gene expression at cytotoxic IC50 measured after 48 hrs relative to control; type: cell-based
[18] = Inhibition of RTK/PI3K/AKT/mTOR signaling in human U87 cells assessed as up regulation of KDM5B gene expression at cytotoxic IC50 measured after 48 hrs relative to control; type: cell-based; settings: U-87MG ATCC; summary of the method: as §1
U-87 MG [19] = experiment: Induction of DNA damage in human U87 cells assessed as change in GADD45A gene expression at cytotoxic IC50 measured after 48 hrs […] relative to control; type: functional, U-87MG ATCC; summary of the method: as §3
U-87 MG [20] = experiment: Cytotoxicity against human U87 cells assessed as reduction in cell proliferation measured after 48 hrs by trypan blue dye-based cell counting analysis
U-87 MG [21] = experiment: Induction of apoptosis in human U87 cells assessed as change in FAS gene expression at cytotoxic IC50 measured after 48 hrs […] relative to control; type: functional, U-87MG ATCC; summary of the method: as §2
[22] = Inhibition of RTK/PI3K/AKT/mTOR signaling in human U87 cells assessed as up regulation of lecithin retinol acyltransferase (phosphatidylcholine-retinol O-acyltransferase) gene expression at cytotoxic IC50 measured after 48 hrs relative to control; type: cell-based; settings: U-87MG ATCC
[23] = Inhibition of RTK/PI3K/AKT/mTOR signaling in human U87 cells assessed as up regulation of GGA2 gene expression at cytotoxic IC50 measured after 48 hrs relative to control; type: cell-based; settings: U-87MG ATCC; summary of the method: as §1
U-87 MG [24] = experiment: Cell cycle arrest in human U87 cells assessed as accumulation at G1 phase at cytotoxic IC50 measured after 48 hrs by propidium iodide staining based fluorescence cell imaging analysis (reference value: 39.7%); type: functional, U-87MG ATCC
Summary of the method: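 Cell cycle by PI staining. Cells seeded at 1×10^6 and grown overnight at 37°C, 5% CO₂, then exposed for 48hrs at their IC₅₀ concentration, with DMSO and cisplatin controls. Cells were trypsinized, washed in cold PBS and fixed in 70% ethanol at 4°C for 30 min. They were stained with PI in Triton X-100/RNase for 15 min at 37°C and imaged by fluorescence microscopy. Reported as mean ± S.E.M of triplicates.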

U-87 MG [25] = experiment: Induction of apoptosis in human U87 cells assessed as change in GADD45B gene expression at cytotoxic IC50 measured after 48 hrs […] relative to control; type: functional, U-87MG ATCC; summary of the method: as §2
[26] = Inhibition of RTK/PI3K/AKT/mTOR signaling in human U87 cells assessed as down regulation of TAF13 gene expression at cytotoxic IC50 measured after 48 hrs relative to control; type: cell-based; settings: U-87MG ATCC; summary of the method: as §1
U-87 MG [27] = experiment: Induction of apoptosis in human U87 cells assessed as change in ACTG1 gene expression at cytotoxic IC50 measured after 48 hrs […] relative to control; type: functional, U-87MG ATCC; summary of the method: as §2

## CC(=O)C(=NNc1ccccc1C#N)C(C)=O
[1]
  log2FC: -0.69
LN-229 [2]
  pIC50: 4.06
U-87 MG [3]
  log2FC: 0.8843
[4]
  log2FC: -1.57
U-87 MG [5]
  fold change (FC): 2.177
U-87 MG [6]
  fold change (FC): 1.569
[7]
  log2FC: 0.946
[8]
  log2FC: 1.04
U-87 MG [9]
  fold change (FC): -0.7503
LN-229 [10]
  Activity: inactive
U-87 MG [11]
  fold change (FC): -1.311
U-87 MG [12]
  fold change (FC): 1.499
U-87 MG [13]
  log2FC: 2.512
U-87 MG [14]
  fold change (FC): 1.949
[15]
  log2FC: -1.47
U-87 MG [16]
  fold change (FC): -1.086
[17]
  log2FC: 1.25
[18]
  log2FC: 0.553
U-87 MG [19]
  fold change (FC): -0.9679
U-87 MG [20]
  pIC50: 3.97
U-87 MG [21]
  log2FC: 3.514
[22]
  log2FC: 1.23
[23]
  log2FC: 0.505
U-87 MG [24]
  Activity: 47.7%
U-87 MG [25]
  log2FC: -2.899
[26]
  log2FC: -1.05
U-87 MG [27]
  log2FC: -1.416
